Here are results for five compounds from ChEMBL document CHEMBL3045403, “chemical composition, plant genetic differences, antimicrobial and antifungal activity investigation of the essential oil of Rosmarinus officinalis L” (J Agric Food Chem, 2004).

SMILES strings stand for the structures. The source made the active and inactive calls. No cut-off for these calls is given here. Bounds are passed on as bounds.

For series [1], the system named is Fusarium graminearum. The series is described as follows: Induction of growth of Fusarium graminearum after 4 to 12 days. The settings on record: in vivo. Type of series: organism-based. The method in brief: (§1)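 Mycelial fragments (6 mm diameter, from 10-day cultures) were seeded on PDA in Petri dishes. Essential oil was added at 450 and 900 µL/mL, and plates were sealed and incubated in the dark at 22 °C. Controls received distilled water instead of oil. Mean diametric colony growth was read at 4, 8 and 12 days. Inhibition % = 100(C − T)/C, where C is the control diameter and T the oil-treated diameter.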

Another series relates to Candida albicans. Briefly: Antimicrobial activity against Candida albicans ATCC 14053 assessed as growth inhibition after 24 hr by broth microdilution method. Type of series: functional. In short, it runs like this: (§2)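 Broth microdilution. Oils prepared as […] in DMSO and diluted in the plates to 3.5–900 µL/mL. Inoculum 5×10^5 cfu/mL, checked by plating on PDA. Incubated aerobically for 24 h at 37 °C (C. albicans at 30 °C). MIC taken as the first well, in ascending order, with no pellet or turbidity. MBC (99.9% kill) from 25 µL subcultured on PDA overnight at 37 °C. Three repeats.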

The test system of the next series is Pseudomonas aeruginosa. The series is described as follows: Antimicrobial activity against Pseudomonas aeruginosa ATCC 9027 assessed as growth inhibition after 24 hr by broth microdilution method. It counts as functional. The method in brief: as §2
A further series deals with Escherichia coli. Briefly: Antimicrobial activity against Escherichia coli ATCC 8739 assessed as growth inhibition after 24 hr by broth microdilution method. It counts as functional. In short, it runs like this:
as §2

For series [2], the system named is Staphylococcus epidermidis. Briefly: Antimicrobial activity against Staphylococcus epidermidis ATCC 12228 assessed as growth inhibition after 24 hr by broth microdilution method. It counts as functional. The method in brief: as §2
For another series, the system named is Staphylococcus aureus. Briefly: Antimicrobial activity against Staphylococcus aureus ATCC 6538 assessed as growth inhibition after 24 hr by broth microdilution method. Type of series: functional. The method in brief: as §2
The test system of another series is Rhizoctonia solani. The series is described as follows: Antifungal activity against Rhizoctonia solani assessed as mycelial growth inhibition after 4 to 12 days. Type of series: functional, organism-based. In short, it runs like this:
(§3)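 Mycelial plugs (6 mm, 10-day-old cultures) inoculated on PDA in Petri dishes; essential oil added at 450 and 900 µL/mL; dishes sealed with Parafilm and held in the dark at 22 °C. Control: PDA plus distilled water. Mean colony diameter measured at 4, 8 and 12 days; inhibition I = 100(C − T)/C. Plates without growth were transferred to plain PDA for 48 h to tell fungistatic from fungicidal.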

A further series deals with Fusarium culmorum. Briefly: Antifungal activity against Fusarium culmorum assessed as mycelial growth inhibition after 4 to 12 days. Type of series: functional, organism-based. In short, it runs like this: as §3
Series [3] concerns Fusarium graminearum. Briefly: Antifungal activity against Fusarium graminearum assessed as mycelial growth inhibition after 4 to 12 days. Type of series: functional, organism-based. In short, it runs like this: as §1
Series [4] has as its system Fusarium oxysporum f. sp. lycopersici. The series is described as follows: Antifungal activity against Fusarium oxysporum f. sp. lycopersici assessed as mycelial growth inhibition after 4 to 12 days. It counts as functional, organism-based. In short, it runs like this:
as §3

The subject of the next series is Botrytis cinerea. Briefly: Antifungal activity against Botryotinia fuckeliana assessed as mycelial growth inhibition after 4 to 12 days. Type of series: functional, organism-based. The method in brief: as §3

As for `CC12CCC(CC1=O)C2(C)C` (stereo not given) [CAMPHOR], the Activity entry in the series with Fusarium graminearum [1] is “Toxic”. Besides, the MIC (in the series with Candida albicans; in the series on Pseudomonas aeruginosa; in the series on Escherichia coli; in series [2]; in the series with Staphylococcus aureus) was >900 uL/ml in each case. Besides, the “growth inhibition (GI)” value (in the series with Rhizoctonia solani; in the series on Fusarium culmorum; in the series with Fusarium graminearum [3]; in series [4]; in the series on Botrytis cinerea) was “inactive” in each case.
Regarding `CC1=CCC2CC1C2(C)C` (stereo not drawn) [ALPHA-PINENE], the Activity result with Fusarium graminearum [1] is “Toxic”. Besides, the MIC (in the series with Candida albicans; with Pseudomonas aeruginosa; in the series on Escherichia coli; in series [2]; in the series with Staphylococcus aureus) was >900 uL/ml throughout. Moreover, the “growth inhibition (GI)” value (in the series on Rhizoctonia solani; with Fusarium culmorum; with Fusarium graminearum [3]; in series [4]; in the series on Botrytis cinerea) was “inactive” in each case.
As to `C=C1[C@@H]2CC[C@@H](C2)C1(C)C` [(-)-CAMPHENE], in the series with Fusarium graminearum [1], the Activity entry is on record as “Toxic”. The MIC (in the series on Candida albicans; with Pseudomonas aeruginosa; in the series on Escherichia coli; in [2]; in the series with Staphylococcus aureus) was >900 uL/ml in each case. Besides, the “growth inhibition (GI)” value (in the series on Rhizoctonia solani; in the series on Fusarium culmorum; in the series on Fusarium graminearum [3]; in series [4]; with Botrytis cinerea) was “inactive” each time.
Consider `CC1=CC(=O)[C@@H]2C[C@H]1C2(C)C` [VERBENONE], for which the Activity result in the series on Fusarium graminearum [1] was “Toxic”. Also, the MIC (in the series on Candida albicans; with Pseudomonas aeruginosa; in the series on Escherichia coli; in series [2]; in the series with Staphylococcus aureus) was >900 uL/ml in each case. Moreover, the “growth inhibition (GI)” value (in the series on Rhizoctonia solani; in the series on Fusarium culmorum; in the series on Fusarium graminearum [3]; in series [4]; in the series on Botrytis cinerea) was “inactive” in each case.
As to `CC1(C)C2CCC1(C)C(O)C2` (stereo not given) [BORNEOL], in the series on Fusarium graminearum [1], the Activity entry is reported as “Toxic”. Besides, the MIC (with Candida albicans; in the series with Pseudomonas aeruginosa; in the series on Escherichia coli; in series [2]; in the series on Staphylococcus aureus) was >900 uL/ml throughout. Moreover, the “growth inhibition (GI)” value (in the series with Rhizoctonia solani; in the series with Fusarium culmorum; in the series with Fusarium graminearum [3]; in series [4]; in the series on Botrytis cinerea) was “inactive” in each case.
